Bioassay records deposited in PubChem BioAssay by several laboratories.
Scp-1 inhibitor: Scp-1 phosphatase inhibitors, primary screen, biochemical, colorimetric, uHTS. Carboxy-terminal domain RNA polymerase II polypeptide A small phosphatase 1 (Homo …. Recombinant Scp1, phosphopeptide, malachite green phosphate absorbance. inhibition, % at 20 µM. 0.88% of 340,000 active;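 active means inhibition above about 50% at 20 µM, limit read from the data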
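System: SCP-1 catalytic domain; Reagent: Phospho 17-mer peptide substrate; Doses: one concentration, 20 µM, with 1.0% DMSO; Incubation: 45 min room-temperature reaction, 5 min colour, 30 min stabiliser; Signal: Phosphate-binding colour reagent, absorbance read at 630 nm.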
LMPTP block: LMPTP phosphatase inhibitors, primary screen, biochemical, fluorescence intensity, uHTS | inhibition, % at 20 µM | recombinant LMPTP-A, OMFP fluorogenic substrate | 0.22% of 360,000 active | AID 651560, 2012;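 active means compounds that cut the enzyme signal by at least half of the control window in the single-dose screen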
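Test system – LMPTP-A enzyme · Amount – LMPTP-A at 0.625 nM final in the reaction · Buffer or medium – Bis-Tris pH 6.0, DTT, detergent · Reagent – OMFP 400 µM · Doses – single 20 µM dose · Schedule – reaction 50 min, room temperature, dark · Detection – fluorescence intensity of OMFP turnover product · Evaluation – percent inhibition versus substrate-only and uninhibited controls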
CFTR F508del cor: F508del CFTR correction, initial screen, CFBE line, single point | CFBE cells, YFP halide quenching; stimulated with forskolin plus potentiator P3; % fluorescence drop versus neutral controls | 0.36% of 350,000 active | AID 720511, 2013 | activity (quench increase), % at 7.58 µM;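 active means mean added fluorescence quench of at least 8% versus neutral control, with both replicates also reaching 8%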;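 further: cells transiently co-express mutant CFTR-F508del with the halide-sensitive YFP; corrector assay measuring rescue of mutant channel to the surface after 24 h compound exposure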
STEP block: STEP phosphatase inhibitors, primary screen, biochemical, fluorescence intensity, uHTS | recombinant STEP, OMFP fluorogenic substrate | inhibition, % at 20 µM | 0.25% of 360,000 active;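 active means inhibition at 20 µM, scaled per plate between control wells, above about 37%, limit read from the data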
Target sequence (P54829 whole entry, looked up): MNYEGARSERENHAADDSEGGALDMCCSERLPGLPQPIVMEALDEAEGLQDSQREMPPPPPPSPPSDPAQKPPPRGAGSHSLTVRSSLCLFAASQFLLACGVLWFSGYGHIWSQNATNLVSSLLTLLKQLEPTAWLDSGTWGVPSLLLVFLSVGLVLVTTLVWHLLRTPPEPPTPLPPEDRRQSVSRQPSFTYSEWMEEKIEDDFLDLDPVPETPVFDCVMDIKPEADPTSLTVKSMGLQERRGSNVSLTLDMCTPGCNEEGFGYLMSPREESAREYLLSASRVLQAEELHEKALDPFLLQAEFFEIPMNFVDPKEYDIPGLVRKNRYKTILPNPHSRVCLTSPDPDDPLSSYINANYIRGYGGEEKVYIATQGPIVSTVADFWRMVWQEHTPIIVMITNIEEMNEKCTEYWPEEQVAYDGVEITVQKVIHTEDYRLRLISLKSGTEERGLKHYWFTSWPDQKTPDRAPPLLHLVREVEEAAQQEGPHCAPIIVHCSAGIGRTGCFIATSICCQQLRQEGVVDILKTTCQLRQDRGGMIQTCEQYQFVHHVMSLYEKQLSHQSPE
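Material: STEP (striatal-enriched tyrosine phosphatase) enzyme, cell-free | Medium: 50 mM Bis-Tris pH 6.0 with 2.5 mM DTT and 0.005% Tween 20 | Read-out: Percent inhibition scaled to no-enzyme and uninhibited-enzyme controls, plate-pattern corrected | Signal: Fluorescence read at 480 nm ex / 540 nm em | Times: 20 min reaction, room temperature, in the dark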
DNMT1 block: human DNMT1 methyltransferase inhibitors, primary screen, biochemical, molecular beacon, fluorescence, HinP1I cleavage, uHTS; inhibition (reported as % activation of signal), % at 10 µM; 0.83% of 360,000 active; AID 588458, 2011; in the data active means inhibition above about 50%
SUMO1-SIM PPI: modulators of SUMO1 protein-protein interactions, primary screen, biochemical, uHTS; Small ubiquitin-related modifier 1 (Homo sapiens), P63165; SUMO1 binding to a labelled peptide, TR-FRET, 1 h; inhibition, % at 20 µM; 0.33% of 360,000 active; in the data active means inhibition above about 37%
Scp-1 conf: Scp-1 phosphatase inhibitors, retest, confirmation, biochemical, colorimetric, single concentration. shares compounds with Scp-1 inhibitor. recombinant SCP-1 catalytic domain, phosphate release, malachite green absorbance. 61% of 2,500 active. inhibition, % at 20 µM
MG interference: colorimetric readout interference by compounds, confirmation, artefact control for Scp-1 inhibitor project, biochemical, single concentration. shares compounds with Scp-1 inhibitor. Colorimetric interference counterscreen, malachite green absorbance 630 nm. apparent inhibition (interference), % at 20 µM. 2,500 tested, under 10 active;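 further: compounds added after enzyme reaction finished so only phosphate colour detection is probed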
Scp1 DSF: Scp-1 binding by thermal shift, confirmation, orthogonal assay for Scp-1 inhibitor project, biophysical, differential scanning fluorimetry. 25% of 1,500 active. Recombinant SCP1, Sypro Orange thermal shift Tm. shares compounds with Scp-1 inhibitor. thermal shift relative to vanadate control, % at 40 µM;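 active means substances whose mean melting-temperature shift, as a percentage of the reference inhibitor's shift, reaches about 5.3%, limit read from the data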
Numbers stand for hits; - = inactive; . = no result shown. The list is not random: actives were taken first. Their share in the collection is about 1.6%.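 How the source made its calls, unless noted: active means inhibition of at least 30% at 20 µM; inactive means the rest.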

SMILES	Scp-1 inhibitor	LMPTP block	CFTR F508del cor	STEP block	DNMT1 block	SUMO1-SIM PPI	Scp-1 conf	MG interference	others
CC(C)C#Cc1cnc2c(c1)C(=O)N([C@@H](C)CO)C[C@H](C)[C@@H](CN(C)C(=O)c1cnccn1)O2	.	.	-	.	.	.	.	.
COCCNC(=O)C1CCCN(C(=O)c2sccc2C)CC1 (stereo not drawn)	.	-	-	-	-	-	.	.
CCOc1cc(/C=C2\SC(=O)N(CC(=O)Nc3ccccc3F)C2=O)cc([N+](=O)[O-])c1O	85.2	-	-	-	-	-	62.0	-	Scp1 DSF=20.8
CCN(CC)S(=O)(=O)c1cccc(C(=O)Nc2ccc(S(=O)(=O)NC3=NCCCCC3)cc2)c1	55.7	-	-	-	-	-	-	-
COc1ccc(NC(=O)CSc2nnc(Cc3cccs3)n2C)cc1	-	-	10	-	-	-	.	.
C[C@H](CO)N1C[C@H](C)[C@@H](CN(C)S(=O)(=O)c2ccc(Cl)cc2)Oc2ccc(NC(=O)CCC(F)(F)F)cc2C1=O	.	.	-	.	.	.	.	.
O=C(C[C@H]1C=C[C@@H](NC(=O)Nc2ccccc2F)[C@H](CO)O1)NCc1ccc(F)cc1	.	.	-	.	.	.	.	.
O=C(CNc1cccc2ccccc12)N/N=C/C=C/c1ccco1	-	-	-	-	-	-	.	.
O=C(CSc1n[nH]c(C2CCCC2)n1)NC1CCCC1	64	-	.	-	-	-	-	-
COc1cccc(N(C(=O)Cn2nnc(-c3ccc(F)cc3)n2)C(C(=O)NCC2CCCO2)c2ccc(Cl)cc2)c1 (stereo not drawn)	-	-	-	-	-	-	.	.
c1ccc(CCNc2ccnc3cc4ccccc4cc23)cc1	-	-	-	-	-	-	.	.
CNC[C@@H]1Oc2cc(-c3ccccc3F)ccc2S(=O)(=O)N([C@@H](C)CO)C[C@@H]1C	.	.	-	.	.	.	.	.
COc1ccc(C)cc1NC(=O)c1ccc2c(=O)n3c(nc2c1)CCCCC3	56.4	-	-	-	-	-	-	-
O=C(NNC(=O)c1ccc(NC(=O)c2ccccc2)cc1)c1ccccc1	62	-	-	-	-	-	-	-
Cc1cc(O)c2c(c1)C(=O)c1cccc(O)c1C2=O	.	.	-	.	.	.	.	.
O=C(C[C@H]1CC[C@@H]2[C@H](COC[C@@H](O)CN2CC2CCCC2)O1)NCc1ccc(Cl)cc1	.	.	-	.	.	.	.	.
C[C@@H]1CN([C@@H](C)CO)S(=O)(=O)c2ccc(C#CC3CC3)cc2O[C@H]1CN(C)C(=O)c1ccccc1	.	.	-	.	.	.	.	.
COc1ccc(OCC(=O)N/N=C/C=C/c2ccccc2)cc1	-	-	9.0	-	-	-	.	.
C[C@@H]1CN([C@@H](C)CO)C(=O)Cc2cc(NS(=O)(=O)c3cccs3)ccc2O[C@H]1CN(C)C(=O)Nc1cccc2ccccc12	.	.	-	.	.	.	.	.
COc1ccc(/C=N/NC(=O)c2ccc(O)cc2O)cc1CSc1ccccn1	57	-	.	-	-	-	64	-	Scp1 DSF=-
